Laboratory results: ChEMBL document CHEMBL1153955, “Indolylarylsulfones bearing natural and unnatural amino acids. Discovery of potent inhibitors of HIV-1 non-nucleoside wild type and resistant mutant strains reverse transcriptase and coxsackie B4 virus” (J Med Chem, 2009)

Tests used:
[1] = system: Respiratory syncytial virus; test: Antiviral activity against RSV Long in human HeLa cells assessed as protection against virus-induced cytopathicity; assay type: functional, organism-based
Summary of the method: (§1)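 Confluent cell monolayers inoculated with 100 CCID₅₀ virus. After 1-2 h adsorption, residual virus removed and cultures incubated with varying compound concentrations. Cytopathicity scored once it reached completion in untreated infected controls. EC₅₀ = dose reducing virus-induced cytopathogenicity by 50%.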

[2] = system: Vesicular stomatitis virus; test: Antiviral activity against VSV in human HeLa cells assessed as protection against virus-induced cytopathicity; assay type: functional, organism-based
[3] = system: Human immunodeficiency virus 1; test: Antiviral activity against HIV1 3B in human CEM cells assessed as protection against virus-induced cytopathicity after 4 days; assay type: functional, organism-based; details: Human immunodeficiency virus 1, 3B, CCRF-CEM, 96 h
Summary of the method: (§2)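 CEM cells (~3 × 10⁵ cells/mL) infected with ~100 CCID₅₀ per mL of HIV-1 (IIIB) or HIV-2 (ROD), then seeded into wells containing compound dilutions. After 4 days at 37 °C, syncytium (giant cell) formation was examined microscopically. EC₅₀ = concentration protecting CEM cells from HIV cytopathicity by 50%.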

[4] = system: Human immunodeficiency virus 2; test: Antiviral activity against HIV2 ROD in human CEM cells assessed as protection against virus-induced cytopathicity after 4 days; assay type: functional, organism-based; details: Human immunodeficiency virus 2, ROD, CCRF-CEM, 96 h; summary of the method: as §2
L1210 = test: Antiproliferative activity against mouse L1210 cells after 2 days; assay type: cell-based; details: L1210, 48 h
Summary of the method: (§3)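 Cells seeded at 5 × 10⁴ to 7.5 × 10⁴ cells/200 µL with or without serial compound dilutions; incubated at 37 °C for 2 days (L1210) or 3 days (Molt4/C8, CEM). Cell numbers counted with a Coulter counter. CC₅₀ = concentration reducing proliferation by 50% versus untreated controls, read from plots of cell number (% of control) against concentration. Means of at least two independent experiments.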

[5] = Antiproliferative activity against human Molt4/C8 cells after 3 days; assay type: cell-based; details: MOLT-4, 72 h; summary of the method: as §3
CCRF-CEM = test: Antiproliferative activity against human CEM cells after 3 days; assay type: cell-based; details: 72 h; summary of the method: as §3
[6] = target: Human immunodeficiency virus type 1 reverse transcriptase (Human immunodeficiency virus 1, UniProt Q72547); test: Inhibition of HIV1 reverse transcriptase p66/p51; details: read-out: IC50
[7] = target: Human immunodeficiency virus type 1 reverse transcriptase (Human immunodeficiency virus 1, UniProt Q72547, L100I); test: Inhibition of HIV1 reverse transcriptase p66/p51 L100I mutant; details: read-out: IC50
Summary of the method: (§4)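 Substrate was 0.5 µg poly(rA)/oligo(dT) 10:1 (0.3 µM 3′-OH ends) with 10 µM [³H]dTTP, at 37 °C. Acid-precipitable radioactivity was counted on GF/C filters after TCA washes.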

[8] = target: Human immunodeficiency virus type 1 reverse transcriptase (Human immunodeficiency virus 1, UniProt Q72547, K103N); test: Inhibition of HIV1 reverse transcriptase p66/p51 K103N mutant; details: read-out: IC50; summary of the method: as §4
[9] = target: Human immunodeficiency virus type 1 reverse transcriptase (Human immunodeficiency virus 1, UniProt Q72547, Y181I); test: Inhibition of HIV1 reverse transcriptase p66/p51 Y181I mutant; details: read-out: IC50; summary of the method: as §4
[10] = Cytotoxicity against human HeLa cells assessed as drug level causing microscopically detectable alteration of normal cell morphology after 3 days; assay type: cell-based
Summary of the method: (§5)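 Serial compound dilutions added to confluent HeLa or Vero monolayers. MCC = minimum concentration causing microscopically detectable alteration of cell morphology after 3 days of incubation.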

[11] = Cytotoxicity against african green monkey Vero cells assessed as drug level causing microscopically detectable alteration of normal cell morphology after 3 days; assay type: cell-based; details: chlorocebus sabaeus; summary of the method: as §5
Coxsackievirus B4 [12] = test: Antiviral activity against Coxsackievirus B4 in human HeLa cells assessed as protection against virus-induced cytopathicity; assay type: functional, organism-based; details: Enterovirus B; summary of the method: as §1
Coxsackievirus B4 [13] = test: Antiviral activity against Coxsackievirus B4 in african green monkey Vero cells assessed as protection against virus-induced cytopathicity; assay type: functional, organism-based; details: Enterovirus B; summary of the method: as §1
Human respirovirus 3 = test: Antiviral activity against Parainfluenza virus type 3 in african green monkey Vero cells assessed as protection against virus-induced cytopathicity; assay type: functional, organism-based; details: Human respirovirus 3, Vero; summary of the method: as §1
[14] = system: Mammalian orthoreovirus 1; test: Antiviral activity against Reovirus 1 in african green monkey Vero cells assessed as protection against virus-induced cytopathicity; assay type: functional, organism-based; details: Mammalian orthoreovirus 1, Vero; summary of the method: as §1
Sindbis virus = test: Antiviral activity against Sindbis virus in african green monkey Vero cells assessed as protection against virus-induced cytopathicity; assay type: functional, organism-based; summary of the method: as §1
Punta Toro virus = test: Antiviral activity against Punta Toro virus in african green monkey Vero cells assessed as protection against virus-induced cytopathicity; assay type: functional, organism-based; summary of the method: as §1
[15] = Cytotoxicity against human HEL cells assessed as drug level causing microscopically detectable alteration of normal cell morphology after 3 days; assay type: cell-based
Human alphaherpesvirus 1 [16] = test: Antiviral activity against HSV1 KOS in human HEL cells assessed as protection against virus-induced cytopathicity; assay type: functional, organism-based; details: Human alphaherpesvirus 1, KOS
Human alphaherpesvirus 2 = test: Antiviral activity against HSV2 G in human HEL cells assessed as protection against virus-induced cytopathicity; assay type: functional, organism-based; details: Human alphaherpesvirus 2, strain G; summary of the method: as §1
Vaccinia virus = test: Antiviral activity against Vaccinia virus Lederle in human HEL cells assessed as protection against virus-induced cytopathicity; assay type: functional, organism-based; details: Orthopoxvirus vaccinia
[17] = system: Vesicular stomatitis virus; test: Antiviral activity against VSV in human HEL cells assessed as protection against virus-induced cytopathicity; assay type: functional, organism-based
Human alphaherpesvirus 1 [18] = test: Antiviral activity against thymidine kinase deficient and acyclovir resistant HSV1 KOS in human HEL cells assessed as protection against virus-induced cytopathicity; assay type: functional, organism-based; details: Human alphaherpesvirus 1, KOS
[19] = Cytotoxicity against MDCK cells assessed as drug level causing microscopically detectable alteration of normal cell morphology; assay type: cell-based, Canis lupus familiaris; details: dog
[20] = Cytotoxicity against MDCK cells by MTS assay; assay type: cell-based, Canis lupus familiaris; details: dog
Influenza A virus [21] = test: Antiviral activity against influenza H1N1 virus in MDCK cells assessed as reduction of virus-induced cytopathicity by visual cytopathic effect scoring method; assay type: functional, organism-based
Influenza A virus [22] = test: Antiviral activity against influenza H1N1 virus in MDCK cells assessed as reduction of virus-induced cytopathicity by MTS method; assay type: functional, organism-based; details: Influenza A virus, H1N1, MDCK
Influenza A virus H3N2 [23] = test: Antiviral activity against influenza H3N2 virus in MDCK cells assessed as reduction of virus-induced cytopathicity by visual cytopathic effect scoring method; assay type: functional, organism-based
Influenza A virus H3N2 [24] = test: Antiviral activity against influenza H3N2 virus in MDCK cells assessed as reduction of virus-induced cytopathicity by MTS method; assay type: functional, organism-based
Influenza B virus [25] = test: Antiviral activity against influenza B virus in MDCK cells assessed as reduction of virus-induced cytopathicity by visual cytopathic effect scoring method; assay type: functional, organism-based
Influenza B virus [26] = test: Antiviral activity against influenza B virus in MDCK cells assessed as reduction of virus-induced cytopathicity by MTS method; assay type: functional, organism-based
[27] = Cytotoxicity against feline CRFK cells by MTS assay; assay type: cell-based, Felis catus; details: cat
Feline coronavirus = test: Antiviral activity against Feline coronavirus in feline […] cells assessed as inhibition of virus-induced cytopathicity; assay type: functional, organism-based; details: Alphacoronavirus 1
Felid alphaherpesvirus 1 = test: Antiviral activity against Feline herpesvirus in feline […] cells assessed as inhibition of virus-induced cytopathicity; assay type: functional, organism-based

## Cc1cc(C)cc(S(=O)(=O)c2c(C(=O)NC(C)CC(N)=O)[nH]c3ccc(Cl)cc23)c1 (stereo not drawn)
[1]
  EC50: > 20 µM
[2]
  EC50: > 20 µM
[3]
  EC50: 26 nM
[4]
  EC50: 30 µM
L1210
  IC50: 48 µM
[5]
  IC50: 36 µM
CCRF-CEM
  IC50: 32 µM
[6]
  IC50: 120 nM
[7]
  IC50: 252 nM
[8]
  IC50: 288 nM
[9]
  IC50: 4.14 µM
[10]
  MCC at 72 h: ≥ 20 µM
[11]
  MCC at 72 h: 100 µM
Coxsackievirus B4 [12]
  EC50: 4.5 µM
Coxsackievirus B4 [13]
  EC50: 16 µM
Human respirovirus 3
  EC50: > 20 µM
[14]
  EC50: > 20 µM
Sindbis virus
  EC50: > 20 µM
Punta Toro virus
  EC50: > 20 µM
[15]
  MCC at 72 h: 100 µM
Human alphaherpesvirus 1 [16]
  EC50: > 20 µM
Human alphaherpesvirus 2
  EC50: > 20 µM
Vaccinia virus
  EC50: > 20 µM
[17]
  EC50: > 20 µM
Human alphaherpesvirus 1 [18]
  EC50: > 20 µM
[19]
  MCC: 20 µM
[20]
  CC50: 13.5 µM
Influenza A virus [21]
  EC50: > 4 µM
Influenza A virus [22]
  EC50: > 4 µM
Influenza A virus H3N2 [23]
  EC50: > 4 µM
Influenza A virus H3N2 [24]
  EC50: > 4 µM
Influenza B virus [25]
  EC50: > 4 µM
Influenza B virus [26]
  EC50: > 4 µM
[27]
  CC50: 18.9 µM
Feline coronavirus
  EC50: > 4 µM
Felid alphaherpesvirus 1
  EC50: > 4 µM

## Cc1cc(C)cc(S(=O)(=O)c2c(C(=O)NC(C)CC(N)=O)[nH]c3ccc(Br)cc23)c1 (stereo not drawn)
[1]
  EC50: > 20 µM
[2]
  EC50: > 20 µM
[3]
  EC50: 1.5 nM
[4]
  EC50: > 10 µM
L1210
  IC50: 16 µM
[5]
  IC50: 16 µM
CCRF-CEM
  IC50: 18 µM
[6]
  IC50: 81 nM
[7]
  IC50: 296 nM
[8]
  IC50: 321 nM
[9]
  IC50: 15.8 µM
[10]
  MCC at 72 h: ≥ 20 µM
[11]
  MCC at 72 h: ≥ 20 µM
Coxsackievirus B4 [12]
  EC50: ≥ 20 µM
Coxsackievirus B4 [13]
  EC50: > 20 µM
Human respirovirus 3
  EC50: > 20 µM
[14]
  EC50: > 20 µM
Sindbis virus
  EC50: > 20 µM
Punta Toro virus
  EC50: > 20 µM
[15]
  MCC at 72 h: 20 µM
Human alphaherpesvirus 1 [16]
  EC50: > 4 µM
Human alphaherpesvirus 2
  EC50: > 4 µM
Vaccinia virus
  EC50: > 4 µM
[17]
  EC50: > 4 µM
Human alphaherpesvirus 1 [18]
  EC50: > 4 µM
[19]
  MCC: ≥ 4 µM
[20]
  CC50: 79 µM
Influenza A virus [21]
  EC50: > 4 µM
Influenza A virus [22]
  EC50: > 4 µM
Influenza A virus H3N2 [23]
  EC50: > 4 µM
Influenza A virus H3N2 [24]
  EC50: > 4 µM
Influenza B virus [25]
  EC50: > 4 µM
Influenza B virus [26]
  EC50: > 4 µM
[27]
  CC50: 11.1 µM
Feline coronavirus
  EC50: > 4 µM
Felid alphaherpesvirus 1
  EC50: > 4 µM

## Cc1cc(C)cc(S(=O)(=O)c2c(C(=O)NCCC(N)=O)[nH]c3ccc(Br)cc23)c1
[1]
  EC50: ≥ 20 µM
[2]
  EC50: > 20 µM
[3]
  EC50: 1.1 nM
[4]
  EC50: 23 µM
L1210
  IC50: 46 µM
[5]
  IC50: 25 µM
CCRF-CEM
  IC50: 36 µM
[6]
  IC50: 86 nM
[7]
  IC50: 169 nM
[8]
  IC50: 420 nM
[9]
  IC50: 8.57 µM
[10]
  MCC at 72 h: ≥ 20 µM
[11]
  MCC at 72 h: 100 µM
Coxsackievirus B4 [12]
  EC50: 11 µM
Coxsackievirus B4 [13]
  EC50: 16 µM
Human respirovirus 3
  EC50: > 20 µM
[14]
  EC50: > 20 µM
Sindbis virus
  EC50: > 20 µM
Punta Toro virus
  EC50: > 20 µM
[15]
  MCC at 72 h: 20 µM
Human alphaherpesvirus 1 [16]
  EC50: > 4 µM
Human alphaherpesvirus 2
  EC50: > 4 µM
Vaccinia virus
  EC50: > 4 µM
[17]
  EC50: > 4 µM
Human alphaherpesvirus 1 [18]
  EC50: > 4 µM
[19]
  MCC: 20 µM
[20]
  CC50: 8.5 µM
Influenza A virus [21]
  EC50: > 4 µM
Influenza A virus [22]
  EC50: > 4 µM
Influenza A virus H3N2 [23]
  EC50: > 4 µM
Influenza A virus H3N2 [24]
  EC50: > 4 µM
Influenza B virus [25]
  EC50: > 4 µM
Influenza B virus [26]
  EC50: > 4 µM
[27]
  CC50: 15.6 µM
Feline coronavirus
  EC50: > 4 µM
Felid alphaherpesvirus 1
  EC50: > 4 µM
